Calls of active or inactive are those of the source. The rule behind the calls is not given here.
How the values were obtained:
[1] = test system: Human immunodeficiency virus 1; test: Resistance ratio of ID50 for HIV1 reverse transcriptase K103N mutant to ID50 HIV1 wild type reverse transcriptase
[2] = target: Human immunodeficiency virus type 1 reverse transcriptase (Human immunodeficiency virus 1) (UniProt Q72547); test: Noncompetitive inhibition of HIV1 wild type reverse transcriptase using varying concentration of [3H]dTTP by steady state kinetic analysis
In short: (§1)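 Recombinant RT (WT or K103N), RNA-dependent DNA polymerase activity with poly(rA)/oligo(dT) 10:1 and [3H]-dTTP (1 Ci/mmol), 8% final DMSO; steady-state kinetics at fixed inhibitor concentrations, one substrate (nucleic acid or nucleotide) varied while the other kept saturating.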

[3] = test system: Human immunodeficiency virus type 1 reverse transcriptase (Human immunodeficiency virus 1), Q72547 [K103N]; test: Noncompetitive inhibition of HIV1 reverse transcriptase K103N mutant using varying concentration of [3H]dTTP by steady state kinetic analysis; in short: as §1
[4] = Ratio of TMC120 CC50 to compound CC50 for human MT4 cells; type: ADME, cell-based
[5] = test system: Human immunodeficiency virus 1; test: Resistance ratio of ID50 for HIV1 reverse transcriptase L100I mutant to ID50 HIV1 wild type reverse transcriptase
[6] = test system: Human immunodeficiency virus type 1 reverse transcriptase (Human immunodeficiency virus 1), Q72547 [V106A]
[7] = target: Human immunodeficiency virus type 1 reverse transcriptase (Human immunodeficiency virus 1) (UniProt Q72547); test: Noncompetitive inhibition of HIV1 wild type reverse transcriptase using varying concentration of varying polyrA/oligodT by steady state kinetic analysis; in short: as §1
[8] = test system: Human immunodeficiency virus 1; test: Resistance ratio of ID50 for HIV1 reverse transcriptase V106A mutant to ID50 HIV1 wild type reverse transcriptase
[9] = test system: Human immunodeficiency virus 1; test: Antiviral activity against HIV1 harboring reverse transcriptase Y181C mutant infected in human MT4 cells assessed as inhibition of virus-induced cytopathic effect after 5 days by MTT assay; type: functional, organism-based; conditions: Human immunodeficiency virus 1, MT4, 120 h
[10] = test system: Human immunodeficiency virus 1; test: Antiviral activity against HIV1 harboring reverse transcriptase Y188L mutant infected in human MT4 cells assessed as inhibition of virus-induced cytopathic effect after 5 days by MTT assay; type: functional, organism-based; conditions: Human immunodeficiency virus 1, MT4, 120 h
[11] = test system: Human immunodeficiency virus 1; test: Resistance ratio of EC50 for HIV1 harboring reverse transcriptase Y181C mutant to EC50 for wild type HIV1 NL4-3; type: functional
In short: (§2)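 MT-4 cells, MTT read-out of HIV-induced cytopathic effect; fold resistance calculated as EC50 against the drug-resistant strain divided by EC50 against WT NL4-3; EC50 values are means ± SD from at least three experiments.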

[12] = test system: Human immunodeficiency virus type 1 reverse transcriptase (Human immunodeficiency virus 1), Q72547 [L100I]
[13] = test system: Human immunodeficiency virus 1; test: Antiviral activity against wild type HIV1 NL4-3 infected in human MT4 cells assessed as inhibition of virus-induced cytopathic effect after 5 days by MTT assay; type: functional, organism-based; conditions: Human immunodeficiency virus 1, NL4-3, MT4, 120 h
In short: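 Lymphoid MT-4 cells infected with wild-type HIV-1 NL4-3. […] Values are means ± SD from at least three experiments.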

[14] = test system: Human immunodeficiency virus 1; test: Resistance ratio of ID50 for HIV1 reverse transcriptase Y188L mutant to ID50 HIV1 wild type reverse transcriptase
[15] = test system: Human immunodeficiency virus 1; test: Antiviral activity against HIV1 harboring reverse transcriptase K103N mutant infected in human MT4 cells assessed as inhibition of virus-induced cytopathic effect after 5 days by MTT assay; type: functional, organism-based; conditions: Human immunodeficiency virus 1, MT4, 120 h
[16] = test system: Human immunodeficiency virus type 1 reverse transcriptase (Human immunodeficiency virus 1), Q72547 [Y181I]
[17] = test system: Human immunodeficiency virus 1; test: Resistance ratio of EC50 for HIV1 harboring reverse transcriptase K103N mutant to EC50 for wild type HIV1 NL4-3; type: functional; in short: as §2
[18] = test system: Human immunodeficiency virus 1; test: Resistance ratio of EC50 for HIV1 harboring reverse transcriptase Y188L mutant to EC50 for wild type HIV1 NL4-3; type: functional; in short: as §2
[19] = Selectivity index, ratio of CC50 for human MT4 cells to EC50 for wild type HIV1 NL4-3; type: toxicity, cell-based; conditions: read-out: Ratio CC50/EC50
[20] = test system: Human immunodeficiency virus type 1 reverse transcriptase (Human immunodeficiency virus 1), Q72547 [K103N]
[21] = test system: Human immunodeficiency virus 1; test: Resistance ratio of ID50 for HIV1 reverse transcriptase Y181I mutant to ID50 HIV1 wild type reverse transcriptase
[22] = target: Human immunodeficiency virus type 1 reverse transcriptase (Human immunodeficiency virus 1) (UniProt Q72547)
[23] = test system: Human immunodeficiency virus type 1 reverse transcriptase (Human immunodeficiency virus 1), Q72547 [K103N]; test: Noncompetitive inhibition of HIV1 reverse transcriptase K103N mutant using varying concentration of varying polyrA/oligodT by steady state kinetic analysis; in short: as §1
[24] = Cytotoxicity against human MT4 cells after 5 days by MTT assay; type: cell-based
In short: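 Noninfected lymphoid MT-4 cells were exposed to compound. […] Values are means ± SD from at least three experiments.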

Row | Structure (SMILES) | Ratio [1] | Ratio [5] | ID50 [6] [nM] | Ratio [8] | EC50 [9] [nM] | EC50 [10] [nM] | Ratio EC50 [11] | ID50 [12] [nM] | EC50 [13] [nM] | Ratio [14] | EC50 [15] [nM] | ID50 [16] [nM] | Ratio EC50 [17] | Ratio EC50 [18] | selectivity ratio [19] | ID50 [20] [nM] | Ratio [21] | ID50 [22] [nM] | CC50 at 120 h [24] [nM] | other results
1 | Cc1c(N)nc(Nc2ccc(C#N)cc2)nc1[C@H](C)c1c(F)cccc1F | 1 | 20 | 0.3 | 0.04 | 31 | 7.1 | 300 | 150 | 0.1 | 0.4 | 0.8 | 750 | 8 | 70 | 300000 | 8 | 90 | 8 | 31000 | inhibition [2]: Active; inhibition [3]: Active; selectivity ratio [4]: 10; inhibition [7]: Active; inhibition [23]: Active
2 | CCCN(C)c1nc([C@@H](C)c2c(F)cccc2F)c(C)c(=O)[nH]1 | – | 0.4 | 120 | 0.1 | > 78000 | > 78000 | – | 350 | 15000 | – | > 78000 | > 20000 | – | – | > 5.2 | > 20000 | – | 975 | > 78000 | –
3 | Cc1ccnc2c1NC(=O)c1cccnc1N2C1CC1 [NEVIRAPINE] | 20 | – | – | – | > 7500 | > 7500 | – | – | – | – | – | – | 47 | – | 58 | – | 87 | – | 7500 | –
4 | Cc1c(N)nc(Nc2ccc(C#N)cc2)nc1[C@@H](C)c1c(F)cccc1F | 1.3 | – | 64 | 0.3 | > 38000 | 6500 | – | > 15000 | 1000 | 3 | 4500 | > 20000 | 4 | 6 | 40 | 240 | – | 180 | 38000 | –
5 | Cc1cc(C)c(Nc2ccnc(Nc3ccc(C#N)cc3)n2)c(C)c1 [DAPIVIRINE] | – | – | – | – | – | – | – | – | 0.6 | – | – | – | – | – | – | – | – | – | 3000 | –
6 | CCCN(C)c1nc([C@H](C)c2c(F)cccc2F)c(C)c(=O)[nH]1 | 48 | 50 | 3 | 1.5 | 13 | 28 | 10 | 96 | 1.3 | 100 | 11 | 450 | 8 | 22 | 58000 | 96 | 200 | 2 | 75000 | inhibition [2]: Active; inhibition [3]: Active; inhibition [7]: Active; inhibition [23]: Active
7 | CCCN(C)c1nc(C(C)c2c(F)cccc2F)c(C)c(=O)[nH]1 (racemic) | 6 | 6 | 19 | 0.6 | 17 | 49 | 9 | 177 | 1.9 | 50 | 16.5 | 1260 | 9 | 26 | > 41000 | 174 | 40 | 30 | > 78000 | –
8 | O=C1Nc2ccc(Cl)cc2[C@@](C#CC2CC2)(C(F)(F)F)O1 [EFAVIRENZ] | – | – | – | – | 10 | – | – | – | 7.3 | – | – | – | – | – | – | – | – | – | 3200 | –

Reference: ChEMBL document CHEMBL2034813, “2-(Alkyl/aryl)amino-6-benzylpyrimidin-4(3H)-ones as inhibitors of wild-type and mutant HIV-1: enantioselectivity studies” (J Med Chem, 2012)
